Experimental data taken from ChEMBL document CHEMBL4049408, “Exploration of 2-((Pyridin-4-ylmethyl)amino)nicotinamide Derivatives as Potent Reversal Agents against P-Glycoprotein-Mediated Multidrug Resistance” (J Med Chem, 2017).

What was measured:
K562 [1] = experiment: Cytotoxicity against human K562 cells after 48 hrs by MTT assay; type: functional, cell-based; details: K562, 48 h
Method in brief: (§1)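 MTT viability in parental K562 and P-gp-overexpressing K562/A02 cells. Compound alone at a concentration series gives the IC50. Mean ± SD of three independent tests.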

K562/A02 [2] = experiment: Cytotoxicity against human K562/A02 cells overexpressing P-gp after 48 hrs by MTT assay; type: functional, cell-based; details: K562/A02, 48 h; method in brief: as §1
[3] = target: T1, ATP-dependent translocase ABCB1 (Homo sapiens, UniProt P08183); experiment: Inhibition of ABCB1 in human K562/A02 cells assessed as potentiation of adriamycin-mediated cytotoxicity by measuring reduction in ADR IC50 at 5 uM after 48 hrs by MTT assay relative to control; type: cell-based
T1 sequence (P08183 whole entry): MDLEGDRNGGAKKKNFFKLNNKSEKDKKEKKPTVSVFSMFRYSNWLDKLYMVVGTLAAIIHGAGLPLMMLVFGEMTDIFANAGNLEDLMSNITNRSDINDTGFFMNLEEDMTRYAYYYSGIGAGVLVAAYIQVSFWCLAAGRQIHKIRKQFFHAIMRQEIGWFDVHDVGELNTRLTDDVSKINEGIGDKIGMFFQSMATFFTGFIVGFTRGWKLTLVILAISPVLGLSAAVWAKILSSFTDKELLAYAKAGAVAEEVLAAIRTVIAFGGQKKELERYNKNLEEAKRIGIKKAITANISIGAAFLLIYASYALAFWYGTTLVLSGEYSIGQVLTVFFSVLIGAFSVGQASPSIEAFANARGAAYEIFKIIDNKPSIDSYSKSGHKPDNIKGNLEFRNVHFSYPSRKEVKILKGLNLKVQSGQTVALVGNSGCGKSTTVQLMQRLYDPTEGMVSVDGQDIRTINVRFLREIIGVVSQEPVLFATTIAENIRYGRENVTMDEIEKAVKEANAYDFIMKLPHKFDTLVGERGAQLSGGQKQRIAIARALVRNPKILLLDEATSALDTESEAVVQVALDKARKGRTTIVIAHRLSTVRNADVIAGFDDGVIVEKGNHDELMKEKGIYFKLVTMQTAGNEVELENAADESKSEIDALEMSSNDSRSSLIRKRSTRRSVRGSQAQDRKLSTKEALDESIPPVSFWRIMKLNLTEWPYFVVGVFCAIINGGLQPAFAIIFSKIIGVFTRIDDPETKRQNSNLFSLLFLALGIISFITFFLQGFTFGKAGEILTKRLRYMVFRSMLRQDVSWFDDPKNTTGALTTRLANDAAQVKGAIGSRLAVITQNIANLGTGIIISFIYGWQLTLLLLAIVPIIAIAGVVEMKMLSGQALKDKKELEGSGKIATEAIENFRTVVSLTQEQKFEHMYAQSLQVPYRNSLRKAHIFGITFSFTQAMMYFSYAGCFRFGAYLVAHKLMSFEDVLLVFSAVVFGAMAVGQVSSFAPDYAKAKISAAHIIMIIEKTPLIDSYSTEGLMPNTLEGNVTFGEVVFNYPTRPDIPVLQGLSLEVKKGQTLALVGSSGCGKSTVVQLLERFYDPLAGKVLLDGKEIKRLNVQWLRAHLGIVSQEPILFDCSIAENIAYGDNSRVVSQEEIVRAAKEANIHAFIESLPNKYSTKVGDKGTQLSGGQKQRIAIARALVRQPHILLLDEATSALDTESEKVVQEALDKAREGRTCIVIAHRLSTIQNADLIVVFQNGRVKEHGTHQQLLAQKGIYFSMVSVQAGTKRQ
Method in brief: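 K562/A02 cells exposed to a series of adriamycin concentrations with modulator at 5.0 µM; 0.1% DMSO as solvent control. IC50 read by MTT. Reversal fold = IC50 without inhibitor / IC50 with inhibitor. Mean ± SD of three independent tests.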

[4] = (§2) Cytotoxicity against human K562/A02 cells assessed as cell survival at 5 uM after 48 hrs by MTT assay relative to control; type: cell-based; details: K562/A02 cells, read-out: Survival
Method in brief: (§3)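 MTT viability assay in P-gp-overexpressing, ADM-resistant K562/A02 cells, alongside parental K562. […] Values are mean ± SD of three independent tests.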

K562/A02 [5] = experiment: as §2; type: cell-based; details: k562/a02, 48 h, 5 µM; method in brief: as §3
[6] = Inhibition of CYP3A4 in rat liver microsomes assessed as 6beta-hydroxytestosterone formation using testosterone as substrate by reverse-phase HPLC analysis; type: ADME
[7] = target: T1, ATP-dependent translocase ABCB1; experiment: Inhibition of ABCB1 in human K562/A02 cells assessed as increase in intracellular Rh123 accumulation at 5 uM up to 90 mins by flow cytometry; type: cell-based; details: 1.5 h
Method in brief: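 K562/A02 cells treated with 5.0 µM modulator; Rh123-associated mean fluorescence intensity read by flow cytometry at 5, 10, 25, 30, 60 and 90 min. Untreated cells as negative control. Mean ± SD of three experiments.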

[8] = target: T1, ATP-dependent translocase ABCB1; experiment: Substrate activity at ABCB1 ATPase in human ABCB1 membrane fraction assessed as increase in ATPase activity at 50 uM preincubated with compound followed by addition of MgATP measured after 1 hr by luciferase reporter gene assay relative to control; type: cell membranes
K562 [9] = experiment: Resistance index, ratio of IC50 for human K562/A02 cells to IC50 for human K562 cells; type: functional
Method in brief: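 Adriamycin IC50 measured by MTT in K562/A02 and in parental K562 cells. Fold resistance is the ratio of the resistant-line IC50 to the sensitive-line IC50. Mean ± SD of three independent tests.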

Row | SMILES | IC50 (K562 [1]) | IC50 (K562/A02 [2]) | fold change (FC) [3] | viability at 48 h, 5 µM [4] | Activity (K562/A02 [5]) | inhibition (INH) [6] | inhibition (INH) [7] | fold change (FC) [8] | Ratio IC50 (K562 [9])
1 | COc1ccc(CN(C)C(=O)c2cccnc2NCc2ccncc2)cc1OC | > 100 µM | > 100 µM | 9.58 | > 90% | – | – | – | – | –
2 | O=C(Nc1ccc(N2CCCCC2)cc1)c1cccnc1NCc1ccncc1 | > 100 µM | > 100 µM | 5.21 | > 90% | – | – | – | – | –
3 | COc1cccc(NC(=O)c2cccnc2NCc2ccncc2)c1 | > 100 µM | > 100 µM | 3.76 | > 90% | – | – | – | – | –
4 | COc1cccc(-c2nnc(NC(=O)c3cccnc3NCc3ccncc3)s2)c1 | 39.5 µM | > 100 µM | 4.6 | > 90% | – | – | – | – | –
5 | O=C(c1ccccc1)c1ccccc1NC(=O)c1cccnc1NCc1ccncc1 | > 100 µM | > 100 µM | 1.28 | – | Non-Toxic | – | – | – | –
6 | COc1ccc(C2c3cc(OC)c(OC)cc3CCN2C(=O)c2cccnc2NCc2ccncc2)cc1OC (stereo unspecified) | > 100 µM | > 100 µM | 3.44 | – | Non-Toxic | – | – | – | –
7 | O=C(Nc1nc2ccccc2[nH]1)c1cccnc1NCc1ccncc1 | > 100 µM | > 100 µM | 1.69 | > 90% | – | – | – | – | –
8 | COc1cc2c(cc1OC)C(c1ccco1)N(C(=O)c1cccnc1NCc1ccncc1)CC2 (stereo unspecified) | > 100 µM | > 100 µM | 1.52 | – | Non-Toxic | – | – | – | –
9 | O=C(Nc1ccc(CCN2CCOCC2)cc1)c1cccnc1NCc1ccncc1 | > 100 µM | > 100 µM | 5.64 | – | Non-Toxic | – | – | – | –
10 | COc1cc2c(cc1OC)C(c1ccccc1)N(C(=O)c1cccnc1NCc1ccncc1)CC2 (stereo unspecified) | > 100 µM | > 100 µM | 2.96 | – | Non-Toxic | – | – | – | –
11 | CC(=O)N1CCN(c2ccc(OCC3COC(Cn4ccnc4)(c4ccc(Cl)cc4Cl)O3)cc2)CC1 (stereo unspecified) [KETOCONAZOLE] | – | – | – | – | – | Dose-dependent effect | – | – | –
12 | O=C(Nc1ccc(-c2ccccc2)cc1)c1cccnc1NCc1ccncc1 | 17 µM | 27.9 µM | 12.69 | > 90% | – | – | – | – | –
13 | CC(C)(C)c1ccc(NC(=O)c2cccnc2NCc2ccncc2)cc1 | > 100 µM | > 100 µM | 4.27 | > 90% | – | – | – | – | –
14 | O=C(Nc1ccc(F)c(Cl)c1)c1cccnc1NCc1ccncc1 | 78.9 µM | 27.9 µM | 6.6 | > 90% | – | – | – | – | –
15 | O=C(Nc1ccc(N2CCOCC2)cc1)c1cccnc1NCc1ccncc1 | > 100 µM | > 100 µM | 18.8 | > 90% | – | – | – | – | –
16 | O=C(Nc1cccc2ccccc12)c1cccnc1NCc1ccncc1 | > 100 µM | > 100 µM | 7.74 | > 90% | – | – | – | – | –
17 | COc1ccc(CCN(C)CCCC(C#N)(c2ccc(OC)c(OC)c2)C(C)C)cc1OC (stereo unspecified) | 36.7 to 37.3 µM | 31.3 to 33.6 µM | – | – | – | – | Active | 2.56 | –
18 | COc1cc2c(cc1OC)C(Cc1cccc3ccccc13)N(C(=O)c1cccnc1NCc1ccncc1)CC2 (stereo unspecified) | > 100 µM | > 100 µM | 2.51 | – | Non-Toxic | – | – | – | –

Row | SMILES | IC50 (K562 [1]) | IC50 (K562/A02 [2]) | fold change (FC) [3] | viability at 48 h, 5 µM [4] | Activity (K562/A02 [5]) | inhibition (INH) [6] | inhibition (INH) [7] | fold change (FC) [8] | Ratio IC50 (K562 [9])
19 | Cc1cccc(Cl)c1NC(=O)c1cnc(NC(=O)c2cccnc2NCc2ccncc2)s1 | 57.7 µM | 86 µM | 7.95 | – | Non-Toxic | – | – | – | –
20 | CN1CCN(c2ccc(NC(=O)c3cccnc3NCc3ccncc3)cc2)CC1 | > 100 µM | > 100 µM | 4.93 | > 90% | – | – | – | – | –
21 | COc1ccc(CCNC(=O)c2cccnc2NCc2ccncc2)cc1OC | > 100 µM | > 100 µM | 16.6 | > 90% | – | – | – | – | –
22 | O=C(NCc1ccncc1)c1cccnc1NCc1ccncc1 | > 100 µM | > 100 µM | 7.92 | > 90% | – | – | – | – | –
23 | COc1cc2c(cc1OC)CN(C(=O)c1cccnc1NCc1ccncc1)CC2 | 72.5 µM | 85.7 µM | 17.97 | – | Non-Toxic | – | – | – | –
24 | COc1cc2c(cc1OC)C(C(C)(C)C)N(C(=O)c1cccnc1NCc1ccncc1)CC2 (stereo unspecified) | > 100 µM | > 100 µM | 2.66 | – | Non-Toxic | – | – | – | –
25 | O=C(c1cccnc1NCc1ccncc1)N1CCC(N2CCCCC2)CC1 | 51.4 µM | > 100 µM | 1.2 | > 90% | – | – | – | – | –
26 | O=C(c1cccnc1NCc1ccncc1)N(Cc1ccccc1)Cc1ccccc1 | 76.4 µM | 82.2 µM | 10.14 | – | Non-Toxic | – | – | – | –
27 | O=C(NC1CCCc2ccccc21)c1cccnc1NCc1ccncc1 (stereo unspecified) | 66.1 µM | > 100 µM | 4.24 | > 90% | – | – | – | – | –
28 | O=C(Nc1ccc(OC(F)(F)F)cc1)c1cccnc1NCc1ccncc1 | 24.2 µM | 28.7 µM | 8.42 | > 90% | – | – | – | – | –
29 | COc1cc(NC(=O)c2cccnc2NCc2ccncc2)cc(OC)c1OC | > 100 µM | > 100 µM | 3.51 | > 90% | – | – | – | – | –
30 | O=C(Nc1ccc2c(c1)Cc1ccccc1-2)c1cccnc1NCc1ccncc1 | 70 µM | > 100 µM | 13.65 | – | Non-Toxic | – | – | – | –
31 | O=C(NC(c1ccccc1)c1ccccc1)c1cccnc1NCc1ccncc1 | > 100 µM | > 100 µM | 3.94 | – | Non-Toxic | – | – | – | –
32 | COc1cccc2c1C(=O)c1c(O)c3c(c(O)c1C2=O)C[C@@](O)(C(=O)CO)C[C@@H]3O[C@H]1C[C@H](N)[C@H](O)[C@H](C)O1.Cl [DOXORUBICIN HYDROCHLORIDE] | 0.51 to 0.58 µM | 54 to 56.8 µM | – | – | – | – | – | – | 105.8
33 | CN1CCN(CCc2ccc(NC(=O)c3cccnc3NCc3ccncc3)cc2)CC1 | > 100 µM | > 100 µM | 2.04 | – | Non-Toxic | – | – | – | –
34 | O=C(NCCc1cccs1)c1cccnc1NCc1ccncc1 | > 100 µM | > 100 µM | 1.37 | > 90% | – | – | – | – | –
35 | COc1ccc(NC(=O)c2cccnc2NCc2ccncc2)cc1Cl | > 100 µM | > 100 µM | 5.29 | > 90% | – | – | – | – | –
